Laboratory results published in ChEMBL document CHEMBL3421532, “Synthesis and antiproliferative activity of α-branched α,β-unsaturated ketones in human hematological and solid cancer cell lines” (Eur J Med Chem, 2015).
The source made the active and inactive calls. The rule behind the calls is not given here.

How the values were obtained:
Format in all cases: functional, cell-based
[1] = Antiproliferative activity against human NB4 cells assessed as cell growth inhibition after 48 hrs by XTT assay; conditions: NB-4, 48 h
Procedure, shortened: (§1)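 NB4 grown in RPMI 1640 with 10% FBS and penicillin/streptomycin, A549 and MCF-7 in DMEM, all at 37 °C and 5% CO2. Cells seeded at 1.5∙10⁴ (NB4) or 1.0∙10⁴ (A549, MCF-7) per well. Adherent lines dosed 24 h after plating, NB4 shortly after. Triplicate concentrations from 0.1 to 100, DMSO control at 0.5% v/v. After 48 h exposure, XTT added for 2 h. A450 minus A690 read, GI50 reported with SE.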

MCF7 [2] = experiment: Antiproliferative activity against human MCF7 cells assessed as cell growth inhibition after 48 hrs by XTT assay; conditions: MCF7, 48 h; procedure, shortened: as §1
A549 [3] = experiment: Antiproliferative activity against human A549 cells assessed as cell growth inhibition after 48 hrs by XTT assay; conditions: A549, 48 h; procedure, shortened: as §1
MCF7 [4] = experiment: Cell cycle arrest in human MCF7 cells assessed as increase in cell population at G2/M phase at 10 uM after 48 hrs by flow cytometry
Procedure, shortened: (§2)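 Cells seeded in 6-well plates at 1∙10⁶ (NB4) or 0.45∙10⁶ (A549, MCF-7) per well. Treated for 48 h at 10 (NB4, MCF-7), 20 and 30 (A549), or, for NB4, a lower 5; DMSO solvent control. Cell cycle phase distribution and sub-G1 measured by flow cytometry. Mean of two independent experiments.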

MCF7 [5] = experiment: Cell cycle arrest in human MCF7 cells assessed as increase in cell population at S phase at 10 uM after 48 hrs by flow cytometry; procedure, shortened: as §2
A549 [6] = experiment: Cell cycle arrest in human A549 cells assessed as slight increase in cell population at S phase at 20 uM after 48 hrs by flow cytometry; procedure, shortened: as §2
A549 [7] = experiment: Cell cycle arrest in human A549 cells assessed as increase in cell population at S phase at 30 uM after 48 hrs by flow cytometry; procedure, shortened: as §2
A549 [8] = experiment: Induction of apoptosis in human A549 cells at 20 to 30 uM after 24 to 48 hrs by annexin V binding assay
Procedure, shortened: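 Cells seeded in 6-well plates at 1∙10⁶ (NB4) or 0.45∙10⁶ (A549, MCF-7) per well. Treated at 5 (NB4), 20 and 30 (A549) or 10 (MCF-7). Apoptotic cell percentage measured by annexin V binding after 24 and 48 h. Mean of two independent experiments.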

A549 [9] = experiment: Cell cycle arrest in human A549 cells assessed as slight increase in cell accumulation at G2/M phase at 20 uM after 48 hrs by flow cytometry; procedure, shortened: as §2

| IC50 (MCF7 [2]) [µM] | IC50 (A549 [3]) [µM] | Compound | IC50 [1] [µM] | Activity (MCF7 [4]) | Activity (MCF7 [5]) | Activity (A549 [6]) | Activity (A549 [7]) | Activity (A549 [8]) | Activity (A549 [9]) |
| --- | --- | --- | --- | --- | --- | --- | --- | --- | --- |
| 28 | > 100 | CCC(/C=C(\COC(=O)c1ccccc1)C(=O)c1ccc(OC)cc1)CC | 26.8 | – | – | – | – | – | – |
| 15.9 | 20.9 | C=C(C/C(=C\c1ccc(C)cc1)C(=O)c1ccccc1)C(=O)c1ccccc1 | 7.6 | – | – | – | – | – | – |
| > 100 | 98 | COc1ccc(C(=O)/C(=C/C2CCCCC2)CC(C)OC(C)=O)cc1 (stereo not given) | 33.4 | – | – | – | – | – | – |
| 8.7 | 97 | CC(=O)OC/C(=C\c1ccc(Cl)cc1Cl)C(=O)c1ccccc1 | 6.6 | Active | Active | – | – | – | – |
| 38.9 | 32.9 | C=C(C(=O)c1ccc(OC)cc1)C(OC(C)=O)C(CC)CC (stereo not given) | 11.8 | – | – | – | – | – | – |
| > 100 | > 100 | COc1ccc(C(=O)/C(=C/c2ccc(Cl)cc2Cl)CC2CCCCC2)cc1 | 48.9 | – | – | – | – | – | – |
| 26.9 | 43.8 | C=C(C/C(=C\c1ccc(C)cc1)C(=O)c1ccc(OC)cc1)C(=O)c1ccc(OC)cc1 | 11.4 | – | – | – | – | – | – |
| > 100 | > 100 | COc1ccc(C(=O)/C(=C/c2ccccc2F)CCOC(C)=O)cc1 | > 100 | – | – | – | – | – | – |
| 29.6 | 28.5 | C=C(C(=O)c1ccc(OC)cc1)C(O)c1ccccc1Cl (stereo not given) | 8.1 | – | – | – | – | – | – |
| 39.7 | 32.4 | COc1ccc(C(=O)/C(=C/c2ccc(Cl)cc2Cl)CN(C)C(=O)c2ccccc2)cc1 | 24 | – | – | – | – | – | – |
| 11.8 | 45.5 | C=C(C(=O)c1ccc(OC)cc1)C(OC(=O)c1ccccc1)c1ccccc1[N+](=O)[O-] (stereo not given) | 12.7 | – | – | – | – | – | – |
| 83.4 | 69.2 | COc1ccc(C(=O)/C(=C/c2ccc(Cl)cc2Cl)CCOC(C)=O)cc1 | 34.8 | – | – | – | – | – | – |
| 39.8 | 20.3 | CC(=O)OC/C(=C/c1ccccc1F)C(=O)c1ccccc1 | 8.3 | – | – | – | – | – | – |
| 14.5 | > 100 | C=C(C(=O)c1ccc(OC)cc1)C(C)OC(=O)c1ccccc1 (stereo not given) | 15.7 | – | – | – | – | – | – |
| 24 | 90 | COc1ccc(C(=O)/C(=C/C2CCCCC2)COC(C)=O)cc1 | 23.3 | – | – | – | – | – | – |
| > 100 | 91.7 | COc1ccc(C(=O)/C(=C/c2c(F)c(F)c(F)c(F)c2F)CC(C)OC(C)=O)cc1 (stereo not given) | 49 | – | – | – | – | – | – |
| 30.9 | 15.7 | C=C(C(=O)c1ccc(OC)cc1)C(O)c1ccccc1F (stereo not given) | 6.9 | – | – | – | – | – | – |
| 6.7 | 14.8 | C=C(C(=O)c1ccc(OC)cc1)C(OC(C)=O)c1c(F)c(F)c(F)c(F)c1F (stereo not given) | 12.6 | Active | Active | Active | Active | Active | Active |
| 9 | 70 | C=C(C(=O)c1ccc(OC)cc1)C(O)c1ccc(Cl)cc1Cl (stereo not given) | 26.1 | – | – | – | – | – | – |
| 31.7 | 74.5 | CC(=O)OC/C(=C/c1ccc(Cl)cc1Cl)C(=O)c1ccccc1 | 12.6 | – | – | – | – | – | – |
| > 100 | 58.1 | COc1ccc(C(=O)/C(=C/c2c(F)c(F)c(F)c(F)c2F)CCOC(C)=O)cc1 | 28.5 | – | – | – | – | – | – |
| > 100 | 73.2 | COc1ccc(C(=O)/C(=C/c2ccc(Cl)cc2)CC(C)OC(C)=O)cc1 (stereo not given) | 62 | – | – | – | – | – | – |
| 7.4 | 22.9 | C=C(C/C(=C\c1ccccc1)C(=O)c1ccc(OC)cc1)C(=O)c1ccc(OC)cc1 | 7.4 | – | – | – | – | – | – |
| 18 | 67.3 | C=C(C(=O)c1ccc(OC)cc1)C(OC(C)=O)c1ccccc1F (stereo not given) | 9.5 | – | – | – | – | – | – |
| > 100 | 13 | C=C(C(=O)c1ccc(OC)cc1)C(OC(=O)c1ccccc1)c1ccc([N+](=O)[O-])cc1[N+](=O)[O-] (stereo not given) | 10 | – | – | – | – | – | Active |
| 13.7 | > 100 | CCC(/C=C(\COC(C)=O)C(=O)c1ccc(OC)cc1)CC | 9.5 | – | – | – | – | – | – |
| 56.1 | 66.6 | C=C(C(=O)c1ccc(OC)cc1)C(OC(=O)c1ccccc1)c1ccc([N+](=O)[O-])cc1 (stereo not given) | 13.2 | – | – | – | – | – | – |
| 7 | 70.1 | COc1ccc(C(=O)/C(=C/c2ccc([N+](=O)[O-])cc2)CN2CCOCC2)cc1 | 5.6 | – | – | – | – | – | – |

| IC50 (MCF7 [2]) [µM] | IC50 (A549 [3]) [µM] | Compound | IC50 [1] [µM] | Activity (MCF7 [4]) | Activity (MCF7 [5]) | Activity (A549 [6]) | Activity (A549 [7]) | Activity (A549 [8]) | Activity (A549 [9]) |
| --- | --- | --- | --- | --- | --- | --- | --- | --- | --- |
| 61.6 | 44.4 | C=C(C/C(=C\c1ccc(OC(=O)c2ccccc2)cc1)C(=O)c1ccccc1)C(=O)c1ccccc1 | 8 | – | – | – | – | – | – |
| 13.7 | 36 | COc1ccc(C(=O)/C(=C/C2CCCCC2)COC(=O)c2ccccc2)cc1 | 10.2 | – | – | – | – | – | – |
| 29.8 | > 100 | C/C=C(\COC(=O)c1ccccc1)C(=O)c1ccc(OC)cc1 | 16.2 | – | – | – | – | – | – |
| 45.3 | 32.1 | C=C(C(=O)c1ccc(OC)cc1)C(OC(=O)c1ccccc1)c1c(F)c(F)c(F)c(F)c1F (stereo not given) | 12.9 | – | – | – | – | – | – |
| 42.3 | > 100 | COc1ccc(C(=O)/C(=C/c2ccc(Cl)cc2Cl)CN2CCOCC2)cc1 | 8.5 | – | – | – | – | – | – |
| 14 | > 100 | C=C(C(=O)c1ccc(OC)cc1)C(OC(C)=O)C1CCCCC1 (stereo not given) | 10.5 | – | – | – | – | – | – |
| 34.3 | 62.1 | C=C(C(=O)c1ccc(OC)cc1)C(OC(=O)c1ccccc1)C1CCCCC1 (stereo not given) | 10 | – | – | – | – | – | – |
| 6.1 | 21.3 | C=C(C(=O)c1ccc(OC)cc1)C(OC(C)=O)c1ccc([N+](=O)[O-])cc1 (stereo not given) | 10.3 | – | – | – | – | – | – |
| > 100 | > 100 | COc1ccc(C(=O)/C(=C/c2ccc([N+](=O)[O-])cc2)CCOC(C)=O)cc1 | > 100 | – | – | – | – | – | – |
| > 100 | 80.3 | COc1ccc(C(=O)/C(=C/c2ccc(Cl)cc2Cl)CC(C)C)cc1 | 14.6 | – | – | – | – | – | – |
| > 100 | > 100 | CCC(/C=C(\CCOC(C)=O)C(=O)c1ccc(OC)cc1)CC | 91.1 | – | – | – | – | – | – |
| 32.7 | 69.7 | COc1ccc(C(=O)/C(=C/C2CCCCC2)CN(C)C(=O)c2ccccc2)cc1 | 32.4 | – | – | – | – | – | – |
| 36 | 30.5 | C=C(C(=O)c1ccc(OC)cc1)C(OC(=O)c1ccccc1)c1ccccc1Cl (stereo not given) | 8.5 | – | – | – | – | – | – |
| > 100 | > 100 | COc1ccc(C(=O)/C(=C/c2ccc(C(F)(F)F)cc2)CC2CCCCC2)cc1 | 18.2 | – | – | – | – | – | – |
| > 100 | > 100 | COc1ccc(C(=O)/C(=C/c2ccc(C(F)(F)F)cc2)CC(C)C)cc1 | 12.6 | – | – | – | – | – | – |
| 34.2 | 73.7 | C=C(C(=O)c1ccc(OC)cc1)C(OC(=O)c1ccccc1)c1ccccc1F (stereo not given) | 14.3 | – | – | – | – | – | – |
| 70.1 | > 100 | C=C(C(=O)c1ccc(OC)cc1OC)C(OC(C)=O)c1ccccc1[N+](=O)[O-] (stereo not given) | 8.8 | – | – | – | – | – | – |
| 17.9 | 35.2 | C=C(C(=O)c1ccc(OC)cc1)C(OC(=O)c1ccccc1)C(CC)CC (stereo not given) | 13 | – | – | – | – | – | – |
| > 100 | > 100 | COc1ccc(C(=O)/C(=C/c2ccccc2Cl)CCOC(C)=O)cc1 | 51.6 | – | – | – | – | – | – |
| 30 | 22.5 | COc1ccc(C(=O)/C(=C/c2ccccc2F)COC(C)=O)cc1 | 8.2 | – | – | – | – | – | – |
| 26.8 | 79.2 | C=C(C(=O)c1ccc(OC)cc1)C(OC(=O)c1ccccc1)c1ccc(Cl)cc1Cl (stereo not given) | 9.7 | – | – | – | – | – | – |
| > 100 | > 100 | COc1ccc(C(=O)/C(=C/C2CCCCC2)CCOC(C)=O)cc1 | > 100 | – | – | – | – | – | – |
| 9 | 20.1 | COc1ccc(C(=O)/C(=C/c2ccccc2Cl)COC(=O)c2ccccc2)cc1 | 7 | Active | Active | Active | Active | Active | Active |
| > 100 | > 100 | COc1ccc(C(=O)/C(=C/c2ccc(Cl)cc2)CC(C)C)cc1 | 12.1 | – | – | – | – | – | – |
| > 100 | 86 | COc1ccc(C(=O)/C(=C/c2ccc(Cl)cc2)CCOC(C)=O)cc1 | 36.3 | – | – | – | – | – | – |
| 36 | 52 | COc1ccc(C(=O)/C(=C\c2ccccc2Cl)COC(=O)c2ccccc2)cc1 | 20.1 | – | – | – | – | – | – |
| > 100 | 40.3 | COc1ccc(C(=O)/C(=C/c2ccc(Cl)cc2Cl)CC(C)OC(C)=O)cc1 (stereo not given) | 36.8 | – | – | – | – | – | – |
